Assay results reported in the array DNA melting data of Ke et al. (doi:10.1101/2024.01.08.574731).

Experiments:
[1] = folding enthalpy; higher = less favourable; fluorescence melt of hairpins on a sequencing array, two-state fit; settings: sodium 0.088 M
Procedure, shortened: (§1)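 To match UV melts, fitted temperatures were raised by 9.35 °C. These fits were bootstrapped two-state models that gave melting temperature and folding enthalpy, combined by inverse variance over four replicates. The input was normalised Cy3 fluorescence of library hairpins with annealed Cy3 and quencher oligos on a sequenced MiSeq flow cell, imaged in 50 mM Na-HEPES pH 8.0, 25 mM NaCl in 2.5 °C steps up to 60 °C.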

[2] = melting temperature; fluorescence melt of hairpins on a sequencing array, two-state fit, raised by 9.35 °C to match UV melts; settings: sodium 0.088 M
Procedure, shortened: as §1

Sequence	folding enthalpy [1] [kcal/mol]	Tm [2] [°C]
GGGCTCGAAAGAGGGCCC ((((((....)))..)))	-39.4	54.6
GGGCTCGAAAGAGGTCCC ((((((....)))..)))	-17.1	48.2
GGGCTCGAAAGAGTCCC ((((((....))).)))	-26.1	63.1
GGGCTCGCGAAAGCGCCC (((..(((....))))))	-15.7	56.5
GGGCTCGGAAACGAGCTC (.(((((....))))).)	-15	62.9
GGGCTTGGAAACAAACCC (((.(((....))).)))	-32.8	43.8
GGGCTTGGAAACAAGCTC (.(((((....))))).)	-31.2	54.9
GGGCTTGGAAACAGGCCC ((((.((....)).))))	-43.9	59.1
GGGGAACCGAAAGGTCCC (((..(((....))))))	-17.3	55.6
GGGGAAGGAAACTTCCTC (.(((((....))))).)	-21.6	46.8
GGGGAAGGAAACTTTCCC (((.(((....))).)))	-29	48.3
GGGGACGAAAGTCACCCC ((((((....)))..)))	-12.7	63.3
GGGGACGAAAGTCCGCCC ((((((....)))..)))	-11.5	52.2
GGGGACGAAAGTCTACCC ((((((....)))..)))	-17.9	47.2
GGGGAGCGAAAGCTGCCC (((.(((....))).)))	-23.8	68.8
GGGGAGCGAAAGCTTCCC (((.(((....))).)))	-36.5	68.2
GGGGATACGAAAGTACCC (((..(((....))))))	-24.2	49.2
GGGGATCCGAAAGGACCC (((..(((....))))))	-36.7	53.9
GGGGATGGAAACATCCTC (.(((((....))))).)	-24.4	52.4
GGGGATGGAAACATCTCC ((.((((....)))).))	-32.1	50.3
GGGGATGGAAACGTCCCC (((((.(....).)))))	-48.9	56.1
GGGGCACCGAAAGGTCCC (((..(((....))))))	-25.9	53.1
GGGGCAGGAAACCGCCCC (((((.(....).)))))	-30.3	63.8

Sequence	folding enthalpy [1] [kcal/mol]	Tm [2] [°C]
GGGGCATCGAAAGATCCC (((..(((....))))))	-21.9	48.4
GGGGCCGAAAGGCGACCC ((((((....)))..)))	-15.9	55.9
GGGGCCGAAAGGCGTCCC ((((((....)))..)))	-13.5	53.5
GGGGCCGAAAGGCTCCCC ((((((....)))..)))	-11.7	65
GGGGCCGAAAGGCTTCCC ((((((....)))..)))	-13.5	46.4
GGGGCCGGAAACGACCCC ((((.((....)).))))	-44.1	59.2
GGGGCGCCGAAAGGCCCC (((..(((....))))))	-15	66.1
GGGGCTTCGAAAGAACCC (((..(((....))))))	-20.4	49.1
GGGGGAACGAAAGTTCCC (((..(((....))))))	-8.07	64.3
GGGGGCGAAAGCCGGCCC ((((((....)))..)))	-14.3	48
GGGGGCGAAAGCCTCCC ((((((....))).)))	-15.7	66.1
GGGGGCGAAAGCCTTCCC ((((((....)))..)))	-13.1	42.3
GGGGGGAAACCCCC (((((....)))))	-21.5	65.9
GGGGGGGGAAACCCCTCC ((.((((....)))).))	-17.5	60.9
GGGGGGGGAAACCCTCCC (((.(((....))).)))	-31.3	59.4
GGGGGGGGAAACTCCCCC (((((.(....).)))))	-20.3	64.3
GGGGGTGGAAACACTCCC (((.(((....))).)))	-37.6	56.5
GGGGTAGGAAACCACCCC (((((.(....).)))))	-30.2	50.7
GGGGTCACGAAAGTGCCC (((..(((....))))))	-21.4	58.8
GGGGTCCCGAAAGGGCCC (((..(((....))))))	-14.6	65.3
GGGGTCGAAAGACACCCC ((((((....)))..)))	-12.6	61.8
GGGGTCGAAAGACAGCCC ((((((....)))..)))	-16.6	46.2
GGGGTCGAAAGACCACCC ((((((....)))..)))	-12.7	54.7

Sequence	folding enthalpy [1] [kcal/mol]	Tm [2] [°C]
GGGGTCGAAAGACGCCC ((((((....))).)))	-18.8	57.7
GGGGTCGAAAGACTCCCC ((((((....)))..)))	-22.2	54.3
GGGGTCGCGAAAGCGCCC (((..(((....))))))	-16.4	60.7
GGGGTCGGAAACGATCCC (((.(((....))).)))	-48.4	59.7
GGGGTCGGAAACGGTCCC (((..((....))..)))	-37.3	49.4
GGGGTGGGAAACTGCCCC ((((..(....)..))))	-30.2	51.7
GGGGTTCCGAAAGGACCC (((..(((....))))))	-32.6	56.2
GGGGTTCGAAAGAAGCCC (((.(((....))).)))	-41.5	66.3
GGGGTTGGAAACAGCCTC (.((.((....)).)).)	-21.6	39.1
GGGGTTTCGAAAGAACCC (((..(((....))))))	-32.9	50.8
GGGTAAGGAAACTTACCC (((((((....)))))))	-44.9	58.6
GGGTAAGGAAACTTACTC (.(((((....))))).)	-23.7	37.9
GGGTACCGAAAGGTTCCC (((.(((....))).)))	-30.3	56.2
GGGTACGAAAGTAGCCCC ((((((....)))..)))	-14.5	55
GGGTACGGAAACGTACTC (.(((((....))))).)	-16.1	51.2
GGGTACGGAAACGTGCTC (.(.(((....))).).)	-21.5	43.1
GGGTAGGGAAACCCACCC ((((.((....)).))))	-29.2	48.3
GGGTAGGGAAACTTACCC (((((.(....).)))))	-29.5	45.8
GGGTATCGAAAGATCCCC (((.(((....))).)))	-22.7	50.2
GGGTATCGAAAGATGCCC (((.(((....))).)))	-58.7	58.2
GGGTATGAAAATACCC ((((((....))))))	-35.4	57.6
GGGTATGGAAACATACCC (((((((....)))))))	-44	62.6
GGGTATGGAAACATATCC ((.((((....)))).))	-39.3	44.2

Sequence	folding enthalpy [1] [kcal/mol]	Tm [2] [°C]
GGGTATGGAAACGTATCC ((.((.(....).)).))	-19.8	30.5
GGGTCACGAAAGTGCCC (((.(((....))))))	-39.9	58.5
GGGTCAGAAATGACCC ((((((....))))))	-34.5	65.1
GGGTCAGGAAACCGACCC (((((.(....).)))))	-37.3	52.7
GGGTCCGAAAGGAAACCC ((((((....)))..)))	-22.8	50.2
GGGTCCGAAAGGAAGCCC ((((((....)))..)))	-18.8	46.9
GGGTCCGAAAGGACGCCC ((((((....)))..)))	-10.3	48.9
GGGTCCGAAAGGATCCCC ((((((....)))..)))	-14.6	60.5
GGGTCCGGAAACGAACCC ((((.((....)).))))	-31.9	49
GGGTCGACGAAAGTCCCC (((..(((....))))))	-17.7	38.7
GGGTCGGGAAACCGATCC ((.((((....)))).))	-47.4	57.4
GGGTCTCGAAAGAGCCC (((.(((....))))))	-32	58.2
GGGTCTCGAAAGAGGCCC (((.(((....))).)))	-29.1	67.7
GGGTCTGGAAACAGATCC ((.((((....)))).))	-43.7	51.9
GGGTGACGAAAGTCCCCC (((.(((....))).)))	-28.2	57.9
GGGTGAGGAAACTTACCC ((((.((....)).))))	-35.7	47.7
GGGTGCGAAAGCAACCC ((((((....))).)))	-18.9	68.5
GGGTGCGAAAGCATCCCC ((((((....)))..)))	-13.4	64.3
GGGTGGCGAAAGCCCCCC (((.(((....))).)))	-17.4	65
GGGTGGGGAAACCCGCCC (((.(((....))).)))	-33.6	67.3
GGGTGTGAAAACACCC ((((((....))))))	-34.4	69
GGGTGTGGAAACATGCCC (((..((....))..)))	-28.4	47.7
